From ChEMBL document CHEMBL1208767, “Synthesis and structure-activity relationship of N-(3-azabicyclo[3.1.0]hex-6-ylmethyl)-5-(2-pyridinyl)-1,3-thiazol-2-amines derivatives as NPY Y5 antagonists” (Bioorg Med Chem Lett, 2010)
Values after ≈ are worked out from the molar mass of the structure shown.

Legend:
[1] = target: T1, Neuropeptide Y receptor type 5 (Homo sapiens, UniProt Q15761); experiment: Antagonist activity at human NPY Y5 receptor expressed in HEK293 cells assessed as inhibition of calcium level by FLIPR assay; type: functional, cell-based
T1 sequence (Q15761 whole entry): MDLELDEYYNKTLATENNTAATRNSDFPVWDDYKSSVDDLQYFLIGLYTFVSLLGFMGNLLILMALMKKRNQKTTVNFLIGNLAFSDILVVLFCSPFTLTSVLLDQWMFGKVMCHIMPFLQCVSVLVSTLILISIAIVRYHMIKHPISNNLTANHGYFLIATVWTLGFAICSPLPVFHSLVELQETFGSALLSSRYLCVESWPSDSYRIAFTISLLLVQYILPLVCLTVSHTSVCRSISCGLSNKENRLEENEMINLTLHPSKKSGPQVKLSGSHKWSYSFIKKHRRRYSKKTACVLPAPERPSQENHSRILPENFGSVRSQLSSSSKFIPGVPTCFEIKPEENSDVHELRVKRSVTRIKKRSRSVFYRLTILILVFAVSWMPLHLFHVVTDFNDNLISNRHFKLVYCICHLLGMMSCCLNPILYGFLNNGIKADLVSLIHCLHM
Summary of the method: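 Functional antagonism measured at the human Y5 receptor stably expressed in HEK293 cells, by FLIPR calcium read-out in 384-well format. Results expressed as fpKi. At least two replicates; each determination within 0.3 log units of the mean.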

Cytochrome P450 1A2 = target: T2, Cytochrome P450 1A2 (Homo sapiens, UniProt P05177); experiment: Inhibition of CYP1A2; type: ADME
T2 sequence (P05177 whole entry): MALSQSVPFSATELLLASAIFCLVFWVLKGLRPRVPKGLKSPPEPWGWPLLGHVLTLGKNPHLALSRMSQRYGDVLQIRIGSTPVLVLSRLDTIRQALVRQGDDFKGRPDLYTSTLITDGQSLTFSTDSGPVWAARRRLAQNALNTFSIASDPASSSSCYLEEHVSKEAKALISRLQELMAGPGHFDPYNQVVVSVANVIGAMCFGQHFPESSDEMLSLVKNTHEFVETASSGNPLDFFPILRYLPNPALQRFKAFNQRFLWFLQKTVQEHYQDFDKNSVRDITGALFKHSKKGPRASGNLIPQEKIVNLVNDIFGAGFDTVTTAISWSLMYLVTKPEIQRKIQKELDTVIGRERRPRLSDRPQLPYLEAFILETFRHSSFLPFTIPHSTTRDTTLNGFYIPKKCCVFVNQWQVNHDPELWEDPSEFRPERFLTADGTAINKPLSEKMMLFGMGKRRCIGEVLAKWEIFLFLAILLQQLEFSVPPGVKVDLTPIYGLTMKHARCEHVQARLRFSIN

Cytochrome P450 2C9 = Cytochrome P450 2C9 (Homo sapiens, UniProt P11712); experiment: Inhibition of CYP2C9; type: ADME
Chain of Cytochrome P450 2C9 (P11712 whole entry): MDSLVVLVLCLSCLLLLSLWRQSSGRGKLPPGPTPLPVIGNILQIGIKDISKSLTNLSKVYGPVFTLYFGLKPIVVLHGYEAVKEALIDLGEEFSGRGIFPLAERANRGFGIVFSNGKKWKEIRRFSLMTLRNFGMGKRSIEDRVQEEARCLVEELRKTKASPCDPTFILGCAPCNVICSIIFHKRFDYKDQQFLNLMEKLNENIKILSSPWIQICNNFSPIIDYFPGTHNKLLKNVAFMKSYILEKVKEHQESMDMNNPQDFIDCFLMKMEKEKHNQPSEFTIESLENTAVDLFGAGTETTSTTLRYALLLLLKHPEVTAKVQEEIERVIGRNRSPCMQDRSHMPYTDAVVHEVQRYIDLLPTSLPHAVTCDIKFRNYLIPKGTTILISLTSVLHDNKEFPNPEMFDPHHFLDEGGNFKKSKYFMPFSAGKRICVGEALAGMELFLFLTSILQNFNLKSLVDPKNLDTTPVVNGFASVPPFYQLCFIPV

Cytochrome P450 2C19 = Cytochrome P450 2C19 (Homo sapiens, UniProt P33261); experiment: Inhibition of CYP2C19; type: ADME
Chain of Cytochrome P450 2C19 (P33261 whole entry): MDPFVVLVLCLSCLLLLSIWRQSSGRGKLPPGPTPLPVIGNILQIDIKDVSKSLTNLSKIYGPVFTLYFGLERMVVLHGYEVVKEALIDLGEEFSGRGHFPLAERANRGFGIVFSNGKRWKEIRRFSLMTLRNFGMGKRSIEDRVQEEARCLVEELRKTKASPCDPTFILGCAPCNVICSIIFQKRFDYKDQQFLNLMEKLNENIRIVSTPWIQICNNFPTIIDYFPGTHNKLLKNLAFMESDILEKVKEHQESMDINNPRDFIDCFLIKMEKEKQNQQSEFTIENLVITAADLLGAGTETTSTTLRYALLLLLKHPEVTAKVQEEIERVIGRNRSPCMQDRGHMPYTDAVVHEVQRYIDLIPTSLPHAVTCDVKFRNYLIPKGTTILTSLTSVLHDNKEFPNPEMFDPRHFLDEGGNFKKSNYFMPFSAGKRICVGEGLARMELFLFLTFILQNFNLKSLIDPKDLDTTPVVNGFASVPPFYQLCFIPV

Cytochrome P450 3A4 = Cytochrome P450 3A4 (Homo sapiens, UniProt P08684); experiment: Inhibition of CYP3A4; type: ADME
Chain of Cytochrome P450 3A4 (P08684 whole entry): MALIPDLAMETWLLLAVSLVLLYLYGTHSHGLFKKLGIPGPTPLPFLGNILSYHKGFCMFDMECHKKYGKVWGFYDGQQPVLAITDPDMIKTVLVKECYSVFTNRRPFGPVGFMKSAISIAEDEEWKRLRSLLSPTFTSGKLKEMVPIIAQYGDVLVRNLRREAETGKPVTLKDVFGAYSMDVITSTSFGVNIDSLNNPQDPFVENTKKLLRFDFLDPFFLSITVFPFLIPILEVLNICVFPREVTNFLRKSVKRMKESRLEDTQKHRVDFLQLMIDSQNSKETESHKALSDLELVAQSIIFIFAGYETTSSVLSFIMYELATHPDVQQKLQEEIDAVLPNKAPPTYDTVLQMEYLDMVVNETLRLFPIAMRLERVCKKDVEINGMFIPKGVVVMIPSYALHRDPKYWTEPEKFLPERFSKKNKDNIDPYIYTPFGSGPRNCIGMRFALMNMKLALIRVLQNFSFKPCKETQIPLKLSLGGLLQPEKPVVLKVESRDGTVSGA

[2] = Blood clearance in rat at 0.5 mg/kg, iv and 1 mg/kg, po by cassette dosing; type: ADME, organism-based
Summary of the method: (§1)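 Rats dosed at 0.5 mg/kg iv and 1 mg/kg po.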

[3] = Oral bioavailability in rat at 1 mg/kg, po by cassette dosing; type: ADME, organism-based; conditions: in vivo; summary of the method: as §1
[4] = target: Voltage-gated inwardly rectifying potassium channel KCNH2 (Homo sapiens, UniProt Q12809); experiment: Inhibition of human ERG
Chain of Voltage-gated inwardly rectifying potassium channel KCNH2 (Q12809 whole entry): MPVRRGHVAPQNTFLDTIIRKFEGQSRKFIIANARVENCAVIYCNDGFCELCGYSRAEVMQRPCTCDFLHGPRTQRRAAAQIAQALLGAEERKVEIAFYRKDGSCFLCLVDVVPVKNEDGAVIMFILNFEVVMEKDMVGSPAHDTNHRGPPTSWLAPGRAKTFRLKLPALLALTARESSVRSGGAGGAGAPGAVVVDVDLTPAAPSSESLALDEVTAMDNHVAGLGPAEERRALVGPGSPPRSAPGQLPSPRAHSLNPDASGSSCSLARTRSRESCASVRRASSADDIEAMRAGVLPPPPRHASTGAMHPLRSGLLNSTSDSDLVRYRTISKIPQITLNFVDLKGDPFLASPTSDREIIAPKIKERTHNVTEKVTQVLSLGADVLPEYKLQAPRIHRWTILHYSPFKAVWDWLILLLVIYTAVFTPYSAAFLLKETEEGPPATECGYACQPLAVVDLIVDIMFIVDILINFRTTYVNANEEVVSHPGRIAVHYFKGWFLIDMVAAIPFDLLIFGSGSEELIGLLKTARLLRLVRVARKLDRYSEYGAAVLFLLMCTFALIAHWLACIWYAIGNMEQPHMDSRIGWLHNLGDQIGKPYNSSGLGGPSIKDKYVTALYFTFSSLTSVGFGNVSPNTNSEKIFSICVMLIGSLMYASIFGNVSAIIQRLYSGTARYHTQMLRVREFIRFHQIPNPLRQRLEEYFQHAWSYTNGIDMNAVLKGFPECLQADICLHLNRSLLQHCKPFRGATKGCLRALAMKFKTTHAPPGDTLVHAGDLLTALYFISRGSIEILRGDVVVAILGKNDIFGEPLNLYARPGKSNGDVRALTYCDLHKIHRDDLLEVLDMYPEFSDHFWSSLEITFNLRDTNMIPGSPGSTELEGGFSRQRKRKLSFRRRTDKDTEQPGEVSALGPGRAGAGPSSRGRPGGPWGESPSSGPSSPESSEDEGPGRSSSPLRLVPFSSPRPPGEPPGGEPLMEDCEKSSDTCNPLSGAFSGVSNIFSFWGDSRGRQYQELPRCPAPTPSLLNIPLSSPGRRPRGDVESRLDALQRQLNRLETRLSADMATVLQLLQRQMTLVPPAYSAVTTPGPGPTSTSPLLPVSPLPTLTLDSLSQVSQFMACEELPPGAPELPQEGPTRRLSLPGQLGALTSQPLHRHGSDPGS

[5] = Ratio of drug level in brain to blood in rat at 0.5 mg/kg, iv after 1 hr by cassette dosing; type: ADME, organism-based; design: dose 0.5 mg/kg, route intravenous; conditions: read-out: BBR
Summary of the method: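 Rats dosed at 0.5 mg/kg iv; brain and blood levels taken 1 h after iv dosing.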

Rattus norvegicus = experiment: Whole blood binding in rat at 0.5 mg/kg, iv and 1 mg/kg, po by equilibrium dialysis assay; type: ADME, organism-based; conditions: in vivo
[6] = Solubility of the compound by high throughput chemiluminescent nitrogen detection method; type: physicochemical
[7] = target: T3, Neuropeptide Y receptor type 1 (Homo sapiens, UniProt P25929); experiment: Antagonist activity at human NPY Y1 receptor expressed in HEK293 cells assessed as inhibition of calcium level by FLIPR assay; type: functional, cell-based
T3 sequence (P25929 whole entry): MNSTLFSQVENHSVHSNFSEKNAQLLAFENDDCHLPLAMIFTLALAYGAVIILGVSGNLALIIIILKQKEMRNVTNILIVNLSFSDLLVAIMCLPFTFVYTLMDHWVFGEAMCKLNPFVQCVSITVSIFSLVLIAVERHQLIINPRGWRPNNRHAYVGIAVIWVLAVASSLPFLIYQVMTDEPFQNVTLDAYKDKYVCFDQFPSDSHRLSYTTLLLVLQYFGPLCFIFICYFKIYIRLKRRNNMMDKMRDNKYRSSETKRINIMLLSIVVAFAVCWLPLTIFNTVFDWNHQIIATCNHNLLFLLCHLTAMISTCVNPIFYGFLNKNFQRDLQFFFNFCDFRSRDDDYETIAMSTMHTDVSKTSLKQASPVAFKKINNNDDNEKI

[8] = target: T4, Neuropeptide Y receptor type 2 (Homo sapiens, UniProt P49146); experiment: Antagonist activity at human NPY Y2 receptor expressed in HEK293 cells assessed as inhibition of calcium level by FLIPR assay; type: functional, cell-based
T4 sequence (P49146 whole entry): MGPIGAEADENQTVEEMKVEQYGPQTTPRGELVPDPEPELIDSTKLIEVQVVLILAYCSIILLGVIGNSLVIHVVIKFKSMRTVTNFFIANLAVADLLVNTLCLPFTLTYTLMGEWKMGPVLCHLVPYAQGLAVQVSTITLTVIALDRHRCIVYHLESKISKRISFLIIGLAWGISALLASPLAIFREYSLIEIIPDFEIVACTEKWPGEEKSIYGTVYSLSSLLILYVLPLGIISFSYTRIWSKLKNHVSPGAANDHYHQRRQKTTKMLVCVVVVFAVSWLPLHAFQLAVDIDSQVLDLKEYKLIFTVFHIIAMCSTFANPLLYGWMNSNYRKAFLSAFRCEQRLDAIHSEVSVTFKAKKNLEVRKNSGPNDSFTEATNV

Row | Structure (SMILES) | Ki [1] | further results
1 | c1ccc(-c2csc(NC[C@H]3[C@@H]4CNC[C@@H]43)n2)nc1 | 1000 nM | –
2 | O=C(c1cccnc1)N1C[C@@H]2[C@H](CNc3nc(-c4ccccn4)cs3)[C@@H]2C1 | 5.01 nM | –
3 | O=C(c1ccccc1)N1C[C@@H]2[C@H](CNc3nc(-c4ccccn4)cs3)[C@@H]2C1 | 2.51 nM | –
4 | c1ccc(CN2C[C@@H]3[C@H](CNc4nc(-c5ccccn5)cs4)[C@@H]3C2)cc1 | 1.58 nM | –
5 | Cc1cc(C)cc(CN2C[C@@H]3[C@H](CNc4nc(-c5ccccn5)cs4)[C@@H]3C2)c1 | 3.98 nM | –
6 | O=C(c1cccc(F)c1)N1C[C@@H]2[C@H](CNc3nc(-c4ccccn4)cs3)[C@@H]2C1 | 1 nM | –
7 | CC(c1ccccc1)N1C[C@@H]2[C@H](CNc3nc(-c4ccccn4)cs3)[C@@H]2C1 (stereo partly drawn) | 1.26 nM | –
8 | O=C(Cc1ccccc1)N1C[C@@H]2[C@@H](CNc3nc(-c4ccccn4)cs3)[C@@H]2C1 | 1 nM | –
9 | O=C(C1CCOC1)N1C[C@@H]2[C@H](CNc3nc(-c4ccccn4)cs3)[C@@H]2C1 (stereo partly drawn) | 7.94 nM | IC50 (Cytochrome P450 1A2): > 10000 nM; IC50 (Cytochrome P450 2C9): > 10000 nM; IC50 (Cytochrome P450 2C19): > 10000 nM; IC50 (Cytochrome P450 3A4): > 10000 nM; clearance [2]: 98 mL/min/kg; bioavailability [3]: 15%; IC50 [4]: 2000 nM; Kp at 1 h [5]: < 0.5; Activity (Rattus norvegicus): 74%
10 | O=C([C@H]1C[C@@H]1c1ccccc1)N1C[C@@H]2[C@H](CNc3nc(-c4ccccn4)cs3)[C@@H]2C1 | 0.794 nM | –
11 | Fc1cc(F)cc(CN2C[C@@H]3[C@H](CNc4nc(-c5ccccn5)cs4)[C@@H]3C2)c1 | 0.631 nM | –
12 | CC(=O)N1C[C@@H]2[C@H](CNc3nc(-c4ccccn4)cs3)[C@@H]2C1 | 2510 nM | –
13 | O=C(c1ccncc1)N1C[C@@H]2[C@H](CNc3nc(-c4ccccn4)cs3)[C@@H]2C1 | 50.1 nM | –
14 | O=C(Cc1ccccc1)N1C[C@@H]2[C@H](CNc3nc(-c4ccccn4)cs3)[C@@H]2C1 | 1 nM | –
15 | O=C(C1CCCO1)N1C[C@@H]2[C@H](CNc3nc(-c4ccccn4)cs3)[C@@H]2C1 (stereo partly drawn) | 5.01 nM | –
16 | CC(C)CN1C[C@@H]2[C@H](CNc3nc(-c4ccccn4)cs3)[C@@H]2C1 | 3.98 nM | –
17 | CC(C(=O)N1C[C@@H]2[C@H](CNc3nc(-c4ccccn4)cs3)[C@@H]2C1)C(C)c1ccccc1 (stereo partly drawn) | 5.01 nM | –
18 | O=C(c1ccccc1)N1C[C@@H]2[C@@H](CNc3nc(-c4ccccn4)cs3)[C@@H]2C1 | 12.6 nM | –
19 | CC(C(=O)N1C[C@@H]2[C@H](CNc3nc(-c4ccccn4)cs3)[C@@H]2C1)c1ccccc1 (stereo partly drawn) | 0.398 nM | –
20 | CC(C)C(=O)N1C[C@@H]2[C@H](CNc3nc(-c4ccccn4)cs3)[C@@H]2C1 | 2.51 nM | solubility [6]: 120 µg/mL (≈ 350 µM); IC50 (Cytochrome P450 1A2): ≥ 7000 nM; IC50 (Cytochrome P450 2C9): ≥ 7000 nM; IC50 (Cytochrome P450 2C19): ≥ 7000 nM; IC50 (Cytochrome P450 3A4): ≥ 7000 nM; clearance [2]: 137 mL/min/kg; bioavailability [3]: 6%; Kp at 1 h [5]: 0.7
21 | O=C(CCc1ccccc1)N1C[C@@H]2[C@@H](CNc3nc(-c4ccccn4)cs3)[C@@H]2C1 | 6.31 nM | –
22 | FC(F)(F)c1ccc(Nc2nc(-c3ccccn3)cs2)cc1 | 15.8 nM | IC50 (Cytochrome P450 1A2): < 100 nM; bioavailability [3]: 30%; Kp at 1 h [5]: 4.2; Ki [7]: > 31600 nM; Ki [8]: > 31600 nM
23 | O=C(N1C[C@@H]2[C@H](CNc3nc(-c4ccccn4)cs3)[C@@H]2C1)C1(c2ccccc2)CC1 | 0.794 nM | –
24 | O=C(c1cc(F)cc(F)c1)N1C[C@@H]2[C@H](CNc3nc(-c4ccccn4)cs3)[C@@H]2C1 | 1.58 nM | –
25 | O=C(C1CCOCC1)N1C[C@@H]2[C@H](CNc3nc(-c4ccccn4)cs3)[C@@H]2C1 | 31.6 nM | –
26 | O=C(CCc1ccccc1)N1C[C@@H]2[C@H](CNc3nc(-c4ccccn4)cs3)[C@@H]2C1 | 0.631 nM | –
